In publication PMC7668563 (International journal of molecular biology (Edmond, Okla.), 2020):
Like-named read-outs stand apart in the source and are kept apart here.

Key:
[1] = tested on: human breast adenocarcinoma cell line, MCF-7; conditions: cited from earlier work
[2] = target: T1, apo-human transferrin (apo-hTf) (Homo sapiens, UniProt P02787); assay: Fluorescence quenching of apo-hTf; type: binding; conditions: for biomolecular quenching rate constant kq: kq=Ksv/τ0; for Stern-Volmer quenching constant Ksv / number of binding sites n: pH 7.4; for quenching association constant Ka: pH 7.4, modified Stern-Volmer
Outline: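 Intrinsic fluorescence of apo-hTf in Tris-HCl pH 7.4 was titrated with test compound (Tris-HCl/2% DMSO). Conditions: excitation 280 nm, emission 290–500 nm, slits 10/5 nm, 1.0 cm quartz cell, at 296, 303, 310 and 317 K, triplicate titrations. Intensities were corrected for inner filter effect using absorbances at excitation and emission wavelengths. Ksv came from Stern-Volmer plots of F0/F vs [Q]; kq = Ksv/τ0 (τ0 ~1.0×10−8); Ka and n came from the modified Stern-Volmer equation.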

[3] = tested on: human colorectal adenocarcinoma cell line, HT-29; conditions: read-out: IC50 (±SD), HT-29, ref 21; cited from earlier work
[4] = target: T1, apo-human transferrin (apo-hTf); assay: Far-UV circular dichroism titration of apo-hTf, secondary structure content
Outline: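 Apo-hTf (4.0×10−7 mol L−1) in 2 mM Tris-HCl pH 7.4 was titrated with a 1.0×10−3 mol L−1 stock of test compound in Tris-HCl/2% DMSO, to final 0–2.4×10−6 mol L−1. Far-UV CD was recorded from 190–250 nm under nitrogen in a 1.0 cm cell: six scans at 100 nm/min. Baseline was buffer ± DMSO at room temperature. α-Helix was derived from MRE at 208 nm; β-sheet and random coil by the CD-RRG method.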

[5] = target: T1, apo-human transferrin (apo-hTf); assay: Fluorescence resonance energy transfer; type: binding
Outline: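 Emission spectrum of 1.0×10−5 mol L−1 apo-hTf and absorption spectrum of 1.0×10−5 mol L−1 test compound were recorded in 20 mM Tris-HCl pH 7.4 at room temperature, 260–450 nm, and their spectral overlap determined. E was calculated from apo-hTf fluorescence without and with equimolar test compound. R0 and donor–acceptor distance r came from Förster equations.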

[6] = target: T1, apo-human transferrin (apo-hTf); assay: Thermodynamic parameters of apo-hTf complex formation; type: binding
Outline: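 Ksv values were obtained from apo-hTf fluorescence quenching at pH 7.4 at 296, 303, 310 and 317 K. ΔH°, ΔS° and ΔG° were derived from linear regression of ln(Ksv) vs 1/T (Van't Hoff equation).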

[7] = target: T1, apo-human transferrin (apo-hTf); assay: UV-Vis absorbance titration of apo-hTf; type: binding

T1 sequence (P02787 20-698): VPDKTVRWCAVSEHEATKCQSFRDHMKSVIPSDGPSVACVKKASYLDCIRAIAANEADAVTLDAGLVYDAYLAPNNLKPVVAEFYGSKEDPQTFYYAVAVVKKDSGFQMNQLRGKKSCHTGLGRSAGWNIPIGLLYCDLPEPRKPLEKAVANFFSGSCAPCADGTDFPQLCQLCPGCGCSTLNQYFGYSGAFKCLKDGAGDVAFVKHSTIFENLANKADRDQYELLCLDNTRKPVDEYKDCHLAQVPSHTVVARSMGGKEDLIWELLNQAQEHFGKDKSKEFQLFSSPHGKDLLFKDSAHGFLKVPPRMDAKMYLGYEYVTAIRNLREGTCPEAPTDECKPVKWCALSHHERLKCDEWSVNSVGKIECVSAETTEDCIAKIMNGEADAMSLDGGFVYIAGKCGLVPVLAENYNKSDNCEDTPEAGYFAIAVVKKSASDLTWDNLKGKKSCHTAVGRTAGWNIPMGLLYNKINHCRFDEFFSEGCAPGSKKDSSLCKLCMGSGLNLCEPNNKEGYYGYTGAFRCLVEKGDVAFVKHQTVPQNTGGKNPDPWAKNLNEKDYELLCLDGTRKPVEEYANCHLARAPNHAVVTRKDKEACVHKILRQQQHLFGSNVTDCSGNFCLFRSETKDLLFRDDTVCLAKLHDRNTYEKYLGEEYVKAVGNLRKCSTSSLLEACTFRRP

Structure (SMILES): [Cl-].[Cl-].[Mo+4].c1cc[cH-]c1.c1cc[cH-]c1 [Cp2MoCl2]
- IC50 (±SD), MCF-7 [1]: proliferative activity
- IC50 (±SD), MCF-7 ([1]; listed as Cp^2MoCl^2): Proliferative[21],[68]
- biomolecular quenching rate constant kq ([2]; 296 K): 1.51e+11 M⁻¹ s⁻¹
- Stern-Volmer quenching constant Ksv ([2]; 296 K): 1510 M⁻¹
- number of binding sites n ([2]; 296 K): 1.26
- quenching association constant Ka ([2]; 296 K): 19300 M⁻¹
- biomolecular quenching rate constant kq ([2]; 303 K): 1.59e+11 M⁻¹ s⁻¹
- Stern-Volmer quenching constant Ksv ([2]; 303 K): 1590 M⁻¹
- number of binding sites n ([2]; 303 K): 1.23
- quenching association constant Ka ([2]; 303 K): 15800 M⁻¹
- biomolecular quenching rate constant kq ([2]; 310 K): 1.81e+11 M⁻¹ s⁻¹
- Stern-Volmer quenching constant Ksv ([2]; 310 K): 1810 M⁻¹
- number of binding sites n ([2]; 310 K): 1.19
- quenching association constant Ka ([2]; 310 K): 12100 M⁻¹
- biomolecular quenching rate constant kq ([2]; 317 K): 2.05e+11 M⁻¹ s⁻¹
- Stern-Volmer quenching constant Ksv ([2]; 317 K): 2050 M⁻¹
- number of binding sites n ([2]; 317 K): 1.16
- quenching association constant Ka ([2]; 317 K): 9500 M⁻¹
- IC50 [3]: 2600 µM
- other secondary structure content of apo-hTf ([4]; compound concentration 0.4 (M)): 19.3%
- random coil content of apo-hTf ([4]; compound concentration 0.4 (M)): 33.9%
- α-helix content of apo-hTf ([4]; compound concentration 0.4 (M)): 28.7%
- β-sheet content of apo-hTf ([4]; compound concentration 0.4 (M)): 18.1%
- other secondary structure content of apo-hTf ([4]; compound concentration 0.8 (M)): 19.4%
- random coil content of apo-hTf ([4]; compound concentration 0.8 (M)): 34%
- α-helix content of apo-hTf ([4]; compound concentration 0.8 (M)): 28.3%
- β-sheet content of apo-hTf ([4]; compound concentration 0.8 (M)): 18.3%
- other secondary structure content of apo-hTf ([4]; compound concentration 1.2 (M)): 19.9%
- random coil content of apo-hTf ([4]; compound concentration 1.2 (M)): 34.1%
- α-helix content of apo-hTf ([4]; compound concentration 1.2 (M)): 27.6%
- β-sheet content of apo-hTf ([4]; compound concentration 1.2 (M)): 18.4%
- other secondary structure content of apo-hTf ([4]; compound concentration 1.6 (M)): 20%
- random coil content of apo-hTf ([4]; compound concentration 1.6 (M)): 34.3%
- α-helix content of apo-hTf ([4]; compound concentration 1.6 (M)): 27.1%
- β-sheet content of apo-hTf ([4]; compound concentration 1.6 (M)): 18.6%
- other secondary structure content of apo-hTf ([4]; compound concentration 2 (M)): 20.1%
- random coil content of apo-hTf ([4]; compound concentration 2 (M)): 34.5%
- α-helix content of apo-hTf ([4]; compound concentration 2 (M)): 26.5%
- β-sheet content of apo-hTf ([4]; compound concentration 2 (M)): 18.9%
- other secondary structure content of apo-hTf ([4]; compound concentration 2.4 (M)): 20.2%
- random coil content of apo-hTf ([4]; compound concentration 2.4 (M)): 34.7%
- α-helix content of apo-hTf ([4]; compound concentration 2.4 (M)): 25.8%
- β-sheet content of apo-hTf ([4]; compound concentration 2.4 (M)): 19.3%
- Förster critical energy transfer distance R0 ([5]; k^2=2/3, n=1.336, ØD=0.118): 3.38 nm
- binding distance r (donor-acceptor) ([5]; k^2=2/3, n=1.336, ØD=0.118): 4.44 nm
- efficiency of energy transfer E ([5]; room temperature, 1.0×10^−5 mol L^−1 each): 0.162
- ∆G° ([6]; 296 K): -4.293 kcal/mol
- ∆G° ([6]; 303 K): -4.46 kcal/mol
- ∆G° ([6]; 310 K): -4.625 kcal/mol
- ∆G° ([6]; 317 K): -4.792 kcal/mol
- ∆H° ([6]; pH 7.4, from Ksv at 296-317 K): 2.768 kcal/mol
- ∆S° ([6]; pH 7.4, from Ksv at 296-317 K): 99.78 J/mol K
- Ka at 280 nm ([7]; absorbance at 280 nm): 3060 M⁻¹
- Ka at 361 nm ([7]; absorbance at 361 nm): 3090 M⁻¹
- Association constants, Ka, 280 nm ([7]; absorbance of apo-hTf at 280 nm, pH 7.4): 3.06 10^3 M^−1
- Association constants, Ka, 361 nm ([7]; absorbance of apo-hTf at 361 nm, pH 7.4): 3.09 10^3 M^−1
